Measured values reported in ChEMBL document CHEMBL4390653, “Potential anti-herpes and cytotoxic action of novel semisynthetic digitoxigenin-derivatives” (Eur J Med Chem, 2019).

How the values were obtained:
[1] = system: NCI-H460; assay: Cytotoxicity against human H460 cells assessed as inhibition of cell viability after 48 hrs by SRB assay; type: functional, cell-based; settings: NCI-H460, 48 h
In short: (§1)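 Cells seeded at 2.5 × 10^4 per well and exposed to a concentration range for 48 h, then SRB total-protein stain. PC3 grown in phenol-red-free DMEM with 1% glutamine; LNCaP in phenol-red-free RPMI 1640 with glutamine and non-essential amino acids. HCT-8 and H460 in RPMI 1640. MRC-5 (plus glutamine and non-essential amino acids) and primary gingival fibroblasts in DMEM. All media had 10% FBS, 37 °C, 5% CO2. Paclitaxel was the reference. IC50 versus untreated controls by nonlinear regression, three independent experiments.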

[2] = Selectivity index, ratio of Cytotoxicity against African green monkey Vero cells assessed as reduction in cell viability after 48 hrs by SRB assay to Antiviral activity against Herpes simplex virus 2-333 infected in African green monkey Vero cells assessed as inhibition of viral replication after 48 hrs by naphthol blue-black staining-based plaque reduction assay; type: toxicity; settings: Vero cells infected with HSV-2 333, read-out: Ratio CC50/IC50
In short: (§2)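 Selectivity index = CC50 in Vero cells (SRB, 48 h) divided by plaque-reduction IC50 for the same virus strain.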

[3] = system: Human alphaherpesvirus 2; assay: Antiviral activity against Herpes simplex virus 2-333 infected in African green monkey Vero cells assessed as inhibition of viral replication after 48 hrs by naphthol blue-black staining-based plaque reduction assay; type: functional, organism-based; settings: Human alphaherpesvirus 2, 333, Vero
In short: (§3)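 Vero cells in MEM with 10% FBS, 37 °C, 5% CO2. Confluent monolayers (2.5 × 10^5 cells/well) infected with about 100 PFU for 1 h at 37 °C. Non-cytotoxic concentrations were added after infection. Cells were then PBS-washed and overlaid with MEM plus 1.5% carboxymethylcellulose, with or without compound, for 48 h. Fixed, naphthol blue-black stained, plaques counted under a stereomicroscope. IC50 versus untreated controls by nonlinear regression; mean of three independent experiments.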

[4] = system: Human alphaherpesvirus 1; assay: Antiviral activity against acyclovir-resistant Herpes simplex virus 1 29-R infected in African green monkey Vero cells assessed as inhibition of viral replication after 48 hrs by naphthol blue-black staining-based plaque reduction assay; type: functional, organism-based; settings: Human alphaherpesvirus 1, 29-R, Vero, 48 h; read-out: IC50; in short: as §3
[5] = (§4) Selectivity index, ratio of Cytotoxicity against African green monkey Vero cells assessed as reduction in cell viability after 48 hrs by SRB assay to Antiviral activity against acyclovir-sensitive Herpes simplex virus 1 KOS infected in African green monkey Vero cells assessed as inhibition of viral replication after 48 hrs by naphthol blue-black staining-based plaque reduction assay; type: toxicity; settings: Vero cells infected with HSV-1 KOS, read-out: Ratio CC50/IC50; in short: as §2
[6] = system: HCT-8; assay: Cytotoxicity against human HCT8 cells assessed as inhibition of cell viability after 48 hrs by SRB assay; type: functional, cell-based; settings: HCT-8, 48 h; in short: as §1
[7] = system: Human alphaherpesvirus 1; assay: Antiviral activity against acyclovir-sensitive Herpes simplex virus 1 KOS infected in African green monkey Vero cells assessed as inhibition of viral replication after 48 hrs by naphthol blue-black staining-based plaque reduction assay; type: functional, organism-based; settings: Human alphaherpesvirus 1, strain KOS; in short: as §3
[8] = Cytotoxicity against African green monkey Vero cells assessed as reduction in cell viability after 48 hrs by SRB assay; type: cell-based; settings: chlorocebus sabaeus
In short: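 Vero cells in MEM with 10% FBS, seeded at 2.5 × 10^4 cells/well. Exposed to a range of concentrations for 48 h at 37 °C, 5% CO2, then sulforhodamine B total-protein staining. CC50 is the concentration reducing viability by 50% versus untreated controls, from nonlinear regression; mean ± SD of three independent experiments.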

[9] = system: MRC5; assay: Cytotoxicity against human MRC5 cells assessed as inhibition of cell viability after 48 hrs by SRB assay; type: cell-based; settings: MRC5, 48 h; in short: as §1
[10] = Inhibition of porcine cortex Na+/K+-ATPase alpha1/2/3 subunit using ATP as substrate preincubated for 30 mins followed by substrate addition and measured after 30 mins by malachite green reagent-based assay; parameters: species or system Sus scrofa
[11] = system: LNCaP; assay: Cytotoxicity against human LNCAP cells assessed as inhibition of cell viability after 48 hrs by SRB assay; type: functional, cell-based; in short: as §1
[12] = Cytotoxicity against human HGF cells assessed as inhibition of cell viability after 48 hrs by SRB assay; type: cell-based; in short: as §1
[13] = as §4, with “acyclovir-resistant” for “acyclovir-sensitive”, “29-R” for “KOS”; type: toxicity; settings: Vero cells infected with HSV-1 29-R, read-out: Ratio CC50/IC50; in short: as §2
[14] = system: PC-3; assay: Cytotoxicity against human PC3 cells assessed as inhibition of cell viability after 48 hrs by SRB assay; type: functional, cell-based; settings: PC-3, 48 h; in short: as §1
[15] = system: Human alphaherpesvirus 2; assay: (§5) Potency index, ratio of IC50 for acyclovir to IC50 for test compound for antiviral activity against Herpes simplex virus 2-333 infected in African green monkey Vero cells assessed as inhibition of viral replication after 48 hrs by naphthol blue-black staining-based plaque reduction assay; type: functional
[16] = system: Human alphaherpesvirus 1; assay: as §5, with “against acyclovir-sensitive” for “against”, “1 KOS” for “2-333”; type: functional, strain KOS
[17] = system: A549; assay: Cytotoxicity against human A549 cells assessed as inhibition of cell viability after 48 hrs by SRB assay; type: functional, cell-based; settings: A549, 48 h

Structure (SMILES) | IC50 [1] [µM] | selectivity ratio at 48 h [2] | IC50 [3] [µM] | IC50 [4] [µM] | selectivity ratio at 48 h [5] | IC50 [6] [µM] | IC50 [7] [µM] | CC50 at 48 h [8] [µM] | IC50 [9] [µM] | IC50 [10] [µM] | IC50 [11] [µM] | IC50 [12] [µM] | selectivity ratio at 48 h [13] | IC50 [14] [µM] | Ratio IC50 [15] | Ratio IC50 [16] | IC50 [17] [µM]
C[C@]12CC[C@H](NC(=O)CO)C[C@H]1CC[C@@H]1[C@@H]2CC[C@]2(C)[C@@H](C3=CC(=O)OC3)CC[C@]12O | 0.26 | > 1000 | 0.3 | 0.19 | > 1250 | 0.69 | 0.24 | > 300 | 0.25 | 0.843 | 0.81 | 1.67 | > 1580 | 0.42 | 11 | 6 | –
C[C@]12CC[C@H](NC(=O)CNCCO)C[C@H]1CC[C@@H]1[C@@H]2CC[C@]2(C)[C@@H](C3=CC(=O)OC3)CC[C@]12O | 0.07 | > 1110 | 0.27 | 0.18 | > 1300 | 0.09 | 0.23 | > 300 | 0.13 | 1.99 | 0.13 | 0.66 | > 1670 | 0.18 | 12 | 6 | 0.19
C[C@@H](O)[C@H](O)[C@@H](O)CCN[C@H]1CC[C@@]2(C)[C@H](CC[C@@H]3[C@@H]2CC[C@]2(C)[C@@H](C4=CC(=O)OC4)CC[C@]32O)C1 | 0.37 | > 236 | 1.27 | 3.23 | > 206 | 1.25 | 1.46 | > 300 | 0.55 | 2.04 | 2.46 | 2.55 | > 92.9 | 1.22 | – | – | 0.68
C[C@]12CC[C@H](n3cc(CO[C@H]4O[C@H](CO)[C@@H](O)[C@H](O)[C@@H]4O)nn3)C[C@H]1CC[C@@H]1[C@@H]2CC[C@]2(C)[C@@H](C3=CC(=O)OC3)CC[C@]12O | 0.24 | > 732 | 0.41 | 0.37 | > 546 | 1.02 | 0.55 | > 300 | 0.36 | 5.47 | 1.66 | 1.41 | > 811 | 0.58 | – | – | 0.58
